Test results reported in ChEMBL document CHEMBL3808291, “Bifunctional Peptide-Based Opioid Agonist-Nociceptin Antagonist Ligands for Dual Treatment of Acute and Neuropathic Pain” (J Med Chem, 2016).
Activity calls are given as the source filed them. Numbered stars: 1 amine (or outer) side, 2 acyl side, 3 side chain; on linkers, the order of the positions; unused ones are H or OH. Square brackets hold non-standard residues; d marks the D form. Peptide text beside a SMILES is read from it. X1 = O=C1[C@@H](N[*:1])Cc2ccccc2CN1CCC(=O)[*:2]; Dmt = Cc1cc(O)cc(C)c1C[C@H](N)C(=O)O

Key:
Mus musculus [1] = test: Antiallodynic activity in albino Swiss CD1 IGS mouse model of streptozocin-induced type1 diabetic neuropathic pain assessed as increase in mechanical threshold for paw withdrawal at 0.005 nmol, it administered on day 10 after STZ injection measured at 30 mins post dose by Von Frey test; format: functional, organism-based
Procedure, shortened: (§1)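 Male CD-1 mice (30–35 g). CCI: sciatic constriction injury, tested on days 7–16 after surgery. STZ diabetes: single ip streptozocin 200 mg/kg; mice with glucose >300 mg/dL included, tested on day 10. Drug in water for injection, given it (5 µL, L5–L6 lumbar puncture) to conscious mice. von Frey (cutoff 6 g) or cold plate (2 °C, 30 s cutoff, paw lift) at 30, 90, 180 min; 6–8 mice/group.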

Mus musculus [2] = test: Antihyperalgesic activity in albino Swiss CD1 IGS mouse model of chronic constriction injury-induced neuropathic pain assessed as increase in paw withdrawal latency at 0.0005 nmol, it administered on day 7 to 16 after CCI surgery measured 180 mins post dose by cold plate test; format: functional, organism-based; procedure, shortened: as §1
[3] = Passive permeability of compound at 500 uM after 4 hrs by BBB-PAMPA; format: ADME; details: read-out: permeability
Procedure, shortened: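 BBB-PAMPA with porcine brain polar lipids; compound at 500 µM in donor compartment in system solution containing 20% 1-propanol; 4 h at room temperature in humidified box, 25 µm unstirred water layer. Quantified by RP-HPLC, identity by MALDI-TOF; effective permeability and % transport calculated.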

Rattus norvegicus [4] = test: Reduction in expiratory time in Sprague-Dawley rat at 6 nmol/kg, iv after 5 to 120 mins by plethysmography method; format: organism-based; details: in vivo
Procedure, shortened: (§2)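 Male Sprague–Dawley rats (250–350 g) with implanted catheter and intraperitoneal temperature transmitter, dosed iv at T0; 0.9% NaCl as control; N = 6/group. Whole-body barometric plethysmography, ~60 s records at −30, −15, −5, 5–120 min.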

Rattus norvegicus [5] = test: Reduction in tidal volume in Sprague-Dawley rat at 6 nmol/kg, iv after 5 to 120 mins by plethysmography method; format: organism-based; details: in vivo; procedure, shortened: as §2
Mus musculus [6] = test: Antiallodynic activity in albino Swiss CD1 IGS mouse model of chronic constriction injury-induced neuropathic pain assessed as increase in mechanical threshold for paw withdrawal at 0.0005 nmol, it administered on day 7 to 16 after CCI surgery measured 180 mins post dose by Von Frey test; format: functional, organism-based; procedure, shortened: as §1
Mus musculus [7] = test: Antiallodynic activity in albino Swiss CD1 IGS mouse model of streptozocin-induced type1 diabetic neuropathic pain assessed as increase in mechanical threshold for paw withdrawal at 0.005 nmol, it administered on day 10 after STZ injection measured at 180 mins post dose by Von Frey test; format: functional, organism-based; procedure, shortened: as §1
Mus musculus [8] = test: Neurotoxicity in intrathecally dosed albino Swiss CD1 IGS mouse assessed as motor impairment measured after 15 to 120 mins post dose by rotarod test; format: toxicity, organism-based; details: in vivo, icv_or_intrathecal
Procedure, shortened: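 Intrathecal dosing (water for injection, 5 µL) to male CD-1 mice. After three training sessions, mice placed on accelerating rod (2 to 40 rpm over 300 s cutoff); tested 15 and 120 min after injection.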

Rattus norvegicus [9] = test: Induction of respiratory depression in Sprague-Dawley rat at 6 nmol/kg, iv after 5 to 120 mins by plethysmography method; format: organism-based; details: in vivo; procedure, shortened: as §2
Mus musculus [10] = test: Antinociceptive activity in C57BL6 mouse model of acute pain assessed as increase in withdrawal latency from radiant heat source at 31 to 61 nmol/kg, iv measured after 180 to 240 mins by tail flick assay relative to control; format: functional
Procedure, shortened: (§3)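 Male C57BL6 mice (20–25 g); compound or saline given iv into tail vein (po also tested). Radiant heat on ventral tail, latency to withdrawal/shaking recorded at baseline and 5, 15, 30, 60, 120 min (later points also reported); normalized as %MPE; 8–10 mice per group.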

Mus musculus [11] = test: Antihyperalgesic activity in albino Swiss CD1 IGS mouse model of streptozocin-induced type1 diabetic neuropathic pain assessed as increase in paw withdrawal latency at 0.005 nmol, it administered on day 10 after STZ injection measured at 180 mins post dose by […]; format: functional, organism-based; procedure, shortened: as §1
Mus musculus [12] = test: Antinociceptive activity in C57BL6 mouse model of acute pain assessed as increase in withdrawal latency from radiant heat source at 61 to 196 nmol/kg, po measured after 5 to 120 mins by tail flick assay relative to control; format: functional; procedure, shortened: as §3

Compound: CC[C@H](C)[C@H](NC(=O)[C@H](CCCNC(=N)N)NC(=O)[C@H](Cc1ccc(O)cc1)NC(=O)[C@H](Cc1ccc(O)cc1)NC(=O)[C@H](CCCNC(=N)N)NC(=O)CCN1Cc2ccccc2C[C@H](NC(=O)[C@@H](CCCNC(=N)N)NC(=O)[C@@H](N)Cc2c(C)cc(O)cc2C)C1=O)C(=O)N[C@@H](CCCCN)C(N)=O (H-[Dmt][dR][X1]RYYRIK-NH2)
- Activity (Mus musculus [1]): Active
- Activity (Mus musculus [2]): Active
- Papp at 4 h, 500 µM [3]: 0.11 ×10⁻⁶ cm/s
- Activity (Rattus norvegicus [4]): Non-toxic
- Activity (Rattus norvegicus [5]): Non-toxic
- Activity (Mus musculus [6]): Active
- Activity (Mus musculus [7]): inactive
- Activity (Mus musculus [8]): Non-toxic
- Activity (Rattus norvegicus [9]): Non-toxic
- MPE (Mus musculus [10]): 100%
- Activity (Mus musculus [11]): Active
- MPE (Mus musculus [12]): <5%
